In ChEMBL document CHEMBL4513216, “Probing the Open Global Health Chemical Diversity Library for Multistage-Active Starting Points for Next-Generation Antimalarials” (ACS Infect Dis, 2020):

Assay: Toxicity liver stage against HepG2, at 10uM
Format: cell-based
Parameters: test concentration 10 uM, cell line HepG2-A16-CD81EGFP
Details: human, HepG2-A16-CD81EGFP cells; read-out: INHIBITION
Outline: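 Uninfected HepG2-A16-CD81EGFP cells, 3 × 10^3 per well, 1536-well, plated on prespotted compound at 10 μM final, parasite-free screening media added to match infected plates; puromycin 10 μM positive, DMSO 0.5% negative; run in parallel with 48 h PbLuc assay at 37 °C, 5% CO2; viability by CellTiter-Glo luminescence, normalized to controls.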

Molecule `CNC(=O)CN([C@H]1C[C@H]2CCOC[C@H]2C1)S(=O)(=O)c1ccccc1` has a cytotoxicity at 10 µM of -1.63%.
Work on `OC[C@H]1CN2CCN(c3ccccn3)C[C@@H]2[C@@H]1c1ccccc1` yielded a cytotoxicity at 10 µM of -0.0603%.
Work on `CSc1ccc(C(=O)N2CC(=O)N(Cc3cccs3)CC(O)C2)cc1` (stereo not drawn) yielded a cytotoxicity at 10 µM of 2.31%.
Molecule `COCCn1ccc2c(NC(=O)C(C)C)cccc21` has a cytotoxicity at 10 µM of 1.01%.
Work on `O=C(Nc1cc(C(F)(F)F)ccc1Cl)c1ccc(N2CCOCC2)nn1` yielded a cytotoxicity at 10 µM of -9.89%.
For `Cc1cc2cc(CNC(=O)c3cnn4c3OCCC4)ccc2[nH]1`, the cytotoxicity at 10 µM was 6.59%.
With `CCOc1ccc(NC(=O)CN2CCN(c3nccn3C)CC2)cc1` the cytotoxicity at 10 µM was 4.05%.
`O=C(NCC(Cc1cccc(F)c1)N1CCCC1=O)c1ccccc1` (stereo not drawn) gave a cytotoxicity at 10 µM of -12.2%.
With `O=C(CCn1ccc2cc(Br)ccc21)NCc1ccc(C(=O)O)cc1` the cytotoxicity at 10 µM was -11.8%.
`Cc1noc(C)c1CN1CCCC2(CCN(C(=O)CC3CC3)C2)C1` (stereo not drawn) gave a cytotoxicity at 10 µM of 7.71%.
`Cc1cccnc1NC(=O)C(C)Cn1nc(C(F)(F)F)cc1C` (stereo not drawn) gave a cytotoxicity at 10 µM of 5.89%.
Molecule `Cn1ccnc1CNC(=O)CC1CCCCO1` (stereo not drawn) has a cytotoxicity at 10 µM of 1.24%.
Work on `CNC(=O)C1CN(C(=O)c2ccccc2)Cc2cn(C)nc21` (stereo not drawn) yielded a cytotoxicity at 10 µM of -1.5%.
Molecule `Cc1ccc(CN2CCC(c3cnccn3)CC2)s1` has a cytotoxicity at 10 µM of -0.64%.
For `Cc1cccc(CN2CCC(c3nnsc3S(C)(=O)=O)CC2)c1`, the cytotoxicity at 10 µM was 1.86%.
Molecule `CC(C)N1CCC(Cc2cncc(-c3cccc(C(=O)O)c3)n2)CC1` has a cytotoxicity at 10 µM of -20.8%.
For `Cc1cc(-c2cnn(CCNC(=O)c3cc[nH]n3)c2C2CC2)on1`, the cytotoxicity at 10 µM was -13.6%.
`O=S(=O)(c1ccccc1)N1CCCC1c1cc[nH]n1` (stereo not drawn) showed a cytotoxicity at 10 µM of -6.58%.
Work on `COc1cc2c(nn1)CCN(Cc1ncc(C(C)(C)C)o1)C2` yielded a cytotoxicity at 10 µM of -6.44%.
`CN(CC(C)(CO)CO)C(=O)Nc1cc(F)cc(F)c1` showed a cytotoxicity at 10 µM of 0.669%.
With `CCCc1noc(C(C)N2CCN(CCn3ccccc3=O)CC2)n1` (stereo not drawn) the cytotoxicity at 10 µM was 5.6%.
For `Cc1cnc(N2CCN(C(C)C(N)=O)CC2)nc1` (stereo not drawn), the cytotoxicity at 10 µM was 0.399%.
In the case of `COc1cc2c(cc1OC)CN(C(=O)NCC1CCCO1)CC2` (stereo not drawn), the cytotoxicity at 10 µM is reported as -16%.
Work on `NCC(CO)Cc1ccc(OC(F)(F)F)cc1` (stereo not drawn) yielded a cytotoxicity at 10 µM of 8.65%.
`CN(C)C1CCN(C(=O)C2SCCc3ccccc32)CC1` (stereo not drawn) showed a cytotoxicity at 10 µM of -4.67%.
Molecule `O=S(=O)(CCN1CCN(c2ccccc2O)CC1)c1ccc(Br)cc1` has a cytotoxicity at 10 µM of 10.7%.
`Cc1cc(C2CCCN2Cc2ccc(S(=O)(=O)N3CCCC3)o2)on1` (stereo not drawn) showed a cytotoxicity at 10 µM of -11.9%.
In the case of `CC(=O)N1CCN(C(=O)NCc2ccccc2Cn2ccnc2)CC1`, the cytotoxicity at 10 µM is reported as 0.243%.
For `CC(C)(O)CN1CCN(C(=O)c2cccn2Cc2ccncc2)CC1`, the cytotoxicity at 10 µM was -2.59%.
In the case of `CCN(Cc1ccc2c(c1)OCO2)C(=O)c1ccc(=O)n(C)c1`, the cytotoxicity at 10 µM is reported as 15.9%.
`Cn1ccnc1COc1ccc(COC(=O)C2CCCO2)cc1` (stereo not drawn) showed a cytotoxicity at 10 µM of -1.39%.
For `O=C(CS(=O)(=O)C1CCCC1)NC1CCc2nccn2C1` (stereo not drawn), the cytotoxicity at 10 µM was -17%.
For `Cc1nnc(CN(C)CCOc2cccc(Cl)c2)o1`, the cytotoxicity at 10 µM was 12.8%.
For `CCn1c(C)cc(C(=O)NCc2cccc(NS(C)(=O)=O)c2)c1C`, the cytotoxicity at 10 µM was -2.6%.
`CC(C)N(CCNC(=O)c1ccc(S(=O)(=O)NC2CC2)cc1)C(C)C` showed a cytotoxicity at 10 µM of -65.8%.
Work on `CN(C)CCN(Cc1ccccn1)C(=O)Nc1cccc(F)c1` yielded a cytotoxicity at 10 µM of 8.94%.
In the case of `O=C1OCCN1c1cccc(CNS(=O)(=O)Cc2ccc(F)cc2)c1`, the cytotoxicity at 10 µM is reported as 4.77%.
Molecule `CNC(=O)c1ccc(-c2ccccc2)n1C` has a cytotoxicity at 10 µM of -1.6%.
Molecule `O=C(NCCN1CCOCC1)Nc1cc(F)ccc1-n1cccn1` has a cytotoxicity at 10 µM of -14.9%.
For `CNC(=O)C(CCSC)NC(=O)c1ccc2ccccc2n1` (stereo not drawn), the cytotoxicity at 10 µM was -1.35%.
In the case of `CC(COCC(F)(F)F)NC(=O)c1ccc(-c2ccco2)[nH]c1=O` (stereo not drawn), the cytotoxicity at 10 µM is reported as -20.1%.
In the case of `Cn1cc(NC(=O)Nc2ccccn2)cc(Cl)c1=O`, the cytotoxicity at 10 µM is reported as -7.82%.
`Cc1ncc(CNC(=O)c2oc3ccccc3c2CN(C)C)s1` showed a cytotoxicity at 10 µM of 13.5%.
Molecule `c1coc(-c2nnc(CN3CCCC(CN4CCCCCC4)C3)o2)c1` (stereo not drawn) has a cytotoxicity at 10 µM of -10.5%.
With `Cc1nc(C)n(CC2CCCN(Cc3nnc(C(C)(C)C)o3)C2)n1` (stereo not drawn) the cytotoxicity at 10 µM was -11%.
`C=C(C)COc1cccc(C(=O)N(CC)Cc2nccn2C)c1` showed a cytotoxicity at 10 µM of -4.69%.
`CNc1ncc(CN(C)C(=O)c2cccc(CC3CCNCC3)c2)cn1` gave a cytotoxicity at 10 µM of -19.7%.
`Cc1cc(CC(C)Nc2ncnc3cccc(F)c23)[nH]n1` (stereo not drawn) showed a cytotoxicity at 10 µM of 26.4%.
Molecule `Cc1nsc(NC(=O)NC2CCCOC2)n1` (stereo not drawn) has a cytotoxicity at 10 µM of 16%.
For `Cc1cccc(CN2C[C@@H](CN3CCCN(C)CC3)[C@@H](CO)C2)n1`, the cytotoxicity at 10 µM was -7.57%.
Molecule `NCCc1nc(N(Cc2nccs2)C2CC2)c2ccccc2n1` has a cytotoxicity at 10 µM of -16.1%.
For `Cn1cc(CN2CCCN(CCCc3ccccc3)CC2)cn1`, the cytotoxicity at 10 µM was -50.8%.
For `CC(c1cccc(-c2ncccc2C#N)c1)N(C)C` (stereo not drawn), the cytotoxicity at 10 µM was -5.4%.
Work on `Cc1ccc(CN(CCN(C)C)C(=O)Nc2cc(C(N)=O)ccc2C)s1` yielded a cytotoxicity at 10 µM of 13.1%.
`Cc1ccsc1CN(c1nc(CCN)nc2ccccc12)C1CC1` showed a cytotoxicity at 10 µM of 11.7%.
In the case of `COc1ccc(NC2CCCN(Cc3cnc(N(C)C)s3)C2)cc1OC` (stereo not drawn), the cytotoxicity at 10 µM is reported as 3.46%.
`CC(C)=Cc1c(-c2ccccc2)ncn1CCS(C)(=O)=O` gave a cytotoxicity at 10 µM of -3.15%.
Molecule `Cc1ccc(-c2ccnc(NCC3(N(C)C)CCOCC3)n2)c(C)n1` has a cytotoxicity at 10 µM of 13.1%.
Molecule `O=C1CC2(CCN(C(=O)c3ccc4c(c3)CCCO4)C2)C(=O)N1` (stereo not drawn) has a cytotoxicity at 10 µM of 3.67%.
In the case of `Cc1cc(=O)[nH]c(-c2cccc(CN3CCCN4CCCC4C3)c2)n1` (stereo not drawn), the cytotoxicity at 10 µM is reported as 1.46%.
Work on `Cc1nc(N2CCN(C(=O)c3ccccc3)CC2)c2cnn(C)c2n1` yielded a cytotoxicity at 10 µM of -11.5%.
In the case of `Cc1noc(CN(C)Cc2ccc3c(c2)OCO3)n1`, the cytotoxicity at 10 µM is reported as -13.2%.
Work on `Cc1noc(C)c1CN1CCC(N(C)Cc2nnc(C3CC3)n2C)C1` (stereo not drawn) yielded a cytotoxicity at 10 µM of -4.03%.
In the case of `Cc1nc(C)n(CC2CCCN(Cc3ccc(F)cc3C#N)C2)n1` (stereo not drawn), the cytotoxicity at 10 µM is reported as -10.8%.
`N#Cc1ccc(CCC(=O)N2CCCC(n3cncn3)C2)cc1` (stereo not drawn) showed a cytotoxicity at 10 µM of -7.79%.
For `Cc1nsc2ncc(C(=O)N3CCCC3c3cnn(C)c3)cc12` (stereo not drawn), the cytotoxicity at 10 µM was -1.8%.
Molecule `Cn1cc(C(=O)N2CCCC2c2noc(C3CC3)n2)c2ccccc21` (stereo not drawn) has a cytotoxicity at 10 µM of -0.249%.
In the case of `CN1C(=O)Cc2cc(-c3csc(CCN4CCOC4=O)n3)ccc21`, the cytotoxicity at 10 µM is reported as -11.5%.
Work on `CC(c1cc(F)ccc1F)N1CCN(Cc2nccn2C)CC1` (stereo not drawn) yielded a cytotoxicity at 10 µM of -15.6%.
With `Cc1nn2cccnc2c1C(=O)N1CCCC(n2cccn2)C1` (stereo not drawn) the cytotoxicity at 10 µM was -35.9%.
In the case of `O=C(Cc1ccc2c(c1)OCCO2)NCc1ccc(-n2cncn2)nc1`, the cytotoxicity at 10 µM is reported as -20.5%.
`OC(CN1CCCCCCC1)c1ccc(OC(F)(F)F)cc1` (stereo not drawn) showed a cytotoxicity at 10 µM of -11.2%.
Work on `CCc1ccc(C(=O)N2CCN(c3nc(C)cc(OC)n3)CC2)o1` yielded a cytotoxicity at 10 µM of -18.7%.
Molecule `Cc1nc(C)n(C2CCCN(C(=O)Cc3n[nH]c4ccccc34)C2)n1` (stereo not drawn) has a cytotoxicity at 10 µM of -11.7%.
`CCn1cnnc1C1CCN(C(=O)c2ccc(C(=O)OC)s2)CC1` gave a cytotoxicity at 10 µM of -8.16%.
`Cc1ccc(Cl)cc1N1CCC(CNC(=O)CCn2ccnn2)C1` (stereo not drawn) showed a cytotoxicity at 10 µM of -5.72%.
`CCc1nc(CC(=O)N2CCn3c(nnc3C(C)C)C2)cs1` showed a cytotoxicity at 10 µM of -6.72%.
`CCc1cc(C(F)(F)F)n2nc(C3CCCN3C3CCSCC3)cc2n1` (stereo not drawn) showed a cytotoxicity at 10 µM of 3.81%.
For `CCn1cc2c(n1)CN(CC1CC1)CC2COCC1CC1` (stereo not drawn), the cytotoxicity at 10 µM was -1.26%.
In the case of `NCC(=O)N1CCCC(c2ccnc(Nc3cnccn3)n2)C1` (stereo not drawn), the cytotoxicity at 10 µM is reported as 2.66%.
In the case of `NCC1CCCCN1C(=O)Cc1cccc(Cl)c1` (stereo not drawn), the cytotoxicity at 10 µM is reported as -5.36%.
Work on `CCOCC1CN(C(=O)c2cccn2C)Cc2cnn(CC3CC3)c21` (stereo not drawn) yielded a cytotoxicity at 10 µM of 8.37%.
For `CN(C)C(=O)CN1C[C@H]2CC[C@@H](C1)N(Cc1ccc(Cl)cc1Cl)C2`, the cytotoxicity at 10 µM was -10.2%.
